Active and inactive are the calls of the source. The calls are words filed in the database; no cut-off is given here.

In experiment [1] the test system is P388. As to the kind of experiment: Growth inhibition of mouse P388 cells at 1 ug/mL after 48 hrs relative to control. Format: functional. The settings on record: P388, 48 h, read-out: GI. A digest of the protocol:
(§1)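 P-388 murine lymphocytic leukemia cells incubated with compound 48 h at 37° under humidified 5% CO2; cells counted by Coulter counter. Inhibitory ratio (%) = (1 − (T − C0)/(C − C0)) × 100, where T is the count with compound, C the count without compound and C0 the count at culture start.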

Experiment [2] has as its system P388. As to the kind of experiment: Growth inhibition of mouse P388 cells at 0.1 ug/mL after 48 hrs relative to control. The following applies: P388, 48 h, read-out: GI. The class given is functional. A digest of the protocol: as §1
In experiment [3] the test system is P388. The experiment is described as follows: Growth inhibition of mouse P388 cells at 0.01 ug/mL after 48 hrs relative to control. The following applies: P388, 48 h, read-out: GI. The class given is functional. An outline of the steps:
as §1

In experiment [4] the test system is Brassica juncea. The experiment is described as follows: Growth regulatory activity in Brassica juncea assessed as complete inhibition of stem growth at 1000 ppm after 10 days. The class given is functional, organism-based.
The test system of experiment [5] is Brassica juncea. As to the kind of experiment: Growth regulatory activity in Brassica juncea assessed as inhibition of stem growth at 250 ppm after 10 days. Format: functional, organism-based.
Experiment [6] deals with Brassica juncea. The experiment is described as follows: Growth regulatory activity in Brassica juncea assessed as complete inhibition of root growth at 1000 ppm after 10 days. Format: functional, organism-based.
The subject of experiment [7] is Brassica juncea. As to the kind of experiment: Growth regulatory activity in Brassica juncea assessed as complete inhibition of root growth at 500 ppm after 10 days. Format: functional, organism-based.
Experiment [8] relates to Cucumis sativus. The experiment is described as follows: Growth regulatory activity in Cucumis sativus assessed as complete inhibition of stem growth at 1000 ppm after 10 days. Format: functional, organism-based.
In experiment [9] the test system is Cucumis sativus. The experiment is described as follows: Growth regulatory activity in Cucumis sativus assessed as complete inhibition of stem growth at 500 ppm after 10 days. Format: functional, organism-based.
Experiment [10] has as its system Cucumis sativus. As to the kind of experiment: Growth regulatory activity in Cucumis sativus assessed as complete inhibition of root growth at 500 ppm after 10 days. The class given is functional, organism-based.
In experiment [11] the test system is Echinochloa frumentacea. As to the kind of experiment: Growth regulatory activity in Echinochloa frumentacea assessed as inhibition of stem growth at 500 ppm after 10 days. Format: functional, organism-based.
Experiment [12] concerns Brassica juncea. As to the kind of experiment: Growth regulatory activity in Brassica juncea assessed as inhibition of stem growth at 500 ppm after 10 days. Format: functional, organism-based.
Experiment [13] deals with Cucumis sativus. As to the kind of experiment: Growth regulatory activity in Cucumis sativus assessed as complete inhibition of root growth at 250 ppm after 10 days. The class given is functional, organism-based.
Experiment [14] concerns Cucumis sativus. As to the kind of experiment: Growth regulatory activity in Cucumis sativus assessed as complete inhibition of root growth at 100 ppm after 10 days. Format: functional, organism-based.
The test system of experiment [15] is Echinochloa frumentacea. As to the kind of experiment: Growth regulatory activity in Echinochloa frumentacea assessed as complete inhibition of root growth at 250 ppm after 10 days. Format: functional, organism-based.
The test system of experiment [16] is P388. The experiment is described as follows: Growth inhibition of mouse P388 cells at 10 ug/mL after 48 hrs relative to control. The settings on record: P388, 48 h, read-out: GI. The class given is functional. An outline of the steps: as §1
The subject of experiment [17] is Echinochloa frumentacea. The experiment is described as follows: Growth regulatory activity in Echinochloa frumentacea assessed as complete inhibition of root growth at 500 ppm after 10 days. Format: functional, organism-based.
Experiment [18] concerns Echinochloa frumentacea. As to the kind of experiment: Growth regulatory activity in Echinochloa frumentacea assessed as complete inhibition of root growth at 1000 ppm after 10 days. The class given is functional, organism-based.
The test system of experiment [19] is Echinochloa frumentacea. As to the kind of experiment: Growth regulatory activity in Echinochloa frumentacea assessed as complete inhibition of stem growth at 1000 ppm after 10 days. Format: functional, organism-based.
Experiment [20] relates to Cucumis sativus. The experiment is described as follows: Growth regulatory activity in Cucumis sativus assessed as complete inhibition of root growth at 1000 ppm after 10 days. Format: functional, organism-based.
Experiment [21] relates to Cucumis sativus. As to the kind of experiment: Growth regulatory activity in Cucumis sativus assessed as inhibition of stem growth at 250 ppm after 10 days. Format: functional, organism-based.
The subject of experiment [22] is Brassica juncea. The experiment is described as follows: Growth regulatory activity in Brassica juncea assessed as inhibition of root growth at 250 ppm after 10 days. Format: functional, organism-based.
Experiment [23] has as its system Echinochloa frumentacea. As to the kind of experiment: Growth regulatory activity in Echinochloa frumentacea assessed as inhibition of stem growth at 250 ppm after 10 days. The class given is functional, organism-based.
Experiment [24] deals with Cucumis sativus. As to the kind of experiment: Growth regulatory activity in Cucumis sativus assessed as complete inhibition of stem growth at 250 ppm after 10 days. The class given is functional, organism-based.
The test system of experiment [25] is Echinochloa frumentacea. The experiment is described as follows: Growth regulatory activity in Echinochloa frumentacea assessed as inhibition of root growth at 500 ppm after 10 days. Format: functional, organism-based.
The test system of experiment [26] is Cucumis sativus. The experiment is described as follows: Growth regulatory activity in Cucumis sativus assessed as inhibition of root growth at 500 ppm after 10 days. The class given is functional, organism-based.
Experiment [27] deals with Brassica juncea. The experiment is described as follows: Growth regulatory activity in Brassica juncea assessed as inhibition of root growth at 500 ppm after 10 days. Format: functional, organism-based.
Experiment [28] relates to Echinochloa frumentacea. As to the kind of experiment: Growth regulatory activity in Echinochloa frumentacea assessed as inhibition of root growth at 1000 ppm after 10 days. The class given is functional, organism-based.
Experiment [29] deals with Echinochloa frumentacea. The experiment is described as follows: Growth regulatory activity in Echinochloa frumentacea assessed as inhibition of stem growth at 1000 ppm after 10 days. Format: functional, organism-based.
The subject of experiment [30] is Cucumis sativus. As to the kind of experiment: Growth regulatory activity in Cucumis sativus assessed as inhibition of root growth at 250 ppm after 10 days. Format: functional, organism-based.
The subject of experiment [31] is Brassica juncea. As to the kind of experiment: Growth regulatory activity in Brassica juncea assessed as inhibition of root growth at 1000 ppm after 10 days. Format: functional, organism-based.
Experiment [32] has as its system Brassica juncea. The experiment is described as follows: Growth regulatory activity in Brassica juncea assessed as complete inhibition of stem growth at 500 ppm after 10 days. The class given is functional, organism-based.
In experiment [33] the test system is Brassica juncea. The experiment is described as follows: Growth regulatory activity in Brassica juncea assessed as complete inhibition of root growth at 250 ppm after 10 days. Format: functional, organism-based.
Experiment [34] has as its system Cucumis sativus. The experiment is described as follows: Growth regulatory activity in Cucumis sativus assessed as inhibition of stem growth at 100 ppm after 10 days. Format: functional, organism-based.
In experiment [35] the test system is Cucumis sativus. The experiment is described as follows: Growth regulatory activity in Cucumis sativus assessed as inhibition of root growth at 100 ppm after 10 days. Format: functional, organism-based.
The test system of experiment [36] is Echinochloa frumentacea. As to the kind of experiment: Growth regulatory activity in Echinochloa frumentacea assessed as complete inhibition of stem growth at 500 ppm after 10 days. The class given is functional, organism-based.

Regarding `COc1cccc2c1C(=O)c1c(O)c3c(c(O)c1C2=O)C[C@@](O)(C(=O)CO)C[C@@H]3O[C@H]1C[C@H](N)[C@H](O)[C@H](C)O1` [DOXORUBICIN], in the experiment with P388 [1], the inhibition of growth at 1 µg/mL stood at 105%. Besides, the inhibition of growth at 0.1 µg/mL in the experiment on P388 [2] is 99%. Besides, the inhibition of growth at 0.01 µg/mL with P388 [3] is 38%.
`C[C@]12CCC[C@@](C)(O)[C@@H]1[C@H]1OC(=O)C(CCl)=C1CC2`: the outcome with Brassica juncea [4], in the experiment with Brassica juncea [5], in the experiment with Brassica juncea [6], with Brassica juncea [7], in the experiment on Cucumis sativus [8] and with Cucumis sativus [9] was Active. The result in the experiment on Cucumis sativus [10], with Echinochloa frumentacea [11], with Brassica juncea [12], with Cucumis sativus [13], with Cucumis sativus [14] and in the experiment on Echinochloa frumentacea [15] was Active. In addition, the outcome in the experiment on Echinochloa frumentacea [17], with Echinochloa frumentacea [18], in the experiment on Echinochloa frumentacea [19], in the experiment on Cucumis sativus [20], in the experiment on Cucumis sativus [21] and with Brassica juncea [22] was Active. Besides, the inhibition of growth at 10 µg/mL in the experiment with P388 [16] turned out to be 103%. In addition, the inhibition of growth at 1 µg/mL with P388 [1] is 65%. Also, the inhibition of growth at 0.1 µg/mL in the experiment with P388 [2] is 26%.
Turning to `CC(=O)OCC1=C2CC[C@@]3(C)CCC[C@@](C)(O)[C@@H]3[C@H]2OC1=O`, the result with Echinochloa frumentacea [23], in the experiment with Brassica juncea [4] and in the experiment with Brassica juncea [6] was Active.
For the molecule `C[C@@H]1C(=O)O[C@H]2C1CC[C@@]1(C)CCC[C@@](C)(O)[C@H]21` (stereo not given in full), the result in the experiment with Brassica juncea [4], in the experiment on Brassica juncea [6], in the experiment with Brassica juncea [7], in the experiment with Cucumis sativus [8], with Cucumis sativus [9] and in the experiment with Cucumis sativus [10] was Active. For the same molecule, the result in the experiment with Echinochloa frumentacea [11], in the experiment on Brassica juncea [12], in the experiment on Cucumis sativus [24], in the experiment on Cucumis sativus [13], in the experiment on Echinochloa frumentacea [17] and in the experiment on Echinochloa frumentacea [18] was Active. Also, the result with Echinochloa frumentacea [19] and in the experiment on Cucumis sativus [20] was Active.
Take `C[C@]12CCC[C@@](C)(O)[C@@H]1[C@H]1OC(=O)C(CBr)=C1CC2`: the result in the experiment on Echinochloa frumentacea [25], in the experiment with Brassica juncea [4], in the experiment on Brassica juncea [6], in the experiment on Cucumis sativus [8], with Echinochloa frumentacea [18] and with Echinochloa frumentacea [19] was Active. The result with Cucumis sativus [26] and with Brassica juncea [27] was Active. In addition, the inhibition of growth at 10 µg/mL in the experiment with P388 [16] is 102%. Besides, the inhibition of growth at 1 µg/mL in the experiment with P388 [1] worked out at 44%. Further, in the experiment on P388 [2], the inhibition of growth at 0.1 µg/mL was 3%.
For `C[C@]12CCC[C@@](C)(O)[C@@H]1[C@H]1OC(=O)C(CO)=C1CC2`, the outcome with Echinochloa frumentacea [28], in the experiment on Echinochloa frumentacea [29], in the experiment with Cucumis sativus [30], with Cucumis sativus [26], in the experiment on Cucumis sativus [20] and with Brassica juncea [31] was Active.
For `C=C1C(=O)O[C@@H]2[C@@H]3[C@](C)(CCC[C@@]3(C)O)CC[C@@H]12` [ARBUSCULIN A], the result with Brassica juncea [4], in the experiment with Brassica juncea [32], in the experiment on Brassica juncea [5], in the experiment with Brassica juncea [6], in the experiment on Brassica juncea [7] and in the experiment with Brassica juncea [33] was Active. Also, the outcome in the experiment on Cucumis sativus [8], with Cucumis sativus [9], in the experiment with Cucumis sativus [34], with Cucumis sativus [10], with Cucumis sativus [35] and in the experiment with Echinochloa frumentacea [17] was Active. Moreover, the result in the experiment with Echinochloa frumentacea [18], in the experiment with Echinochloa frumentacea [36], in the experiment on Echinochloa frumentacea [19], in the experiment on Cucumis sativus [30], with Cucumis sativus [26] and with Cucumis sativus [20] was Active. Moreover, in the experiment on Cucumis sativus [21], the result was Active. Moreover, the inhibition of growth at 10 µg/mL in the experiment on P388 [16] worked out at 101%. The inhibition of growth at 1 µg/mL in the experiment with P388 [1] was determined as 45%. Besides, the inhibition of growth at 0.1 µg/mL in the experiment on P388 [2] was determined as 2%.

The record behind these values is ChEMBL document CHEMBL1150054, “Studies on the synthesis of sesquiterpene lactones, 14. Syntheses of (-)-arbusclin D and (+)-4-EPI-arbusclin D: the stereochemical assignment of arbusclin D” (1992).
